Screening results from PubChem.
TAAR1 antagonist: human TAAR1 antagonists, primary screen, Fluo-8 calcium fluorescence, CHO RD-HGA16 cells. antagonist. inhibition, % at 3 µM. 1.5% of 360,000 active;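 active = inhibition above a per-plate cutoff, the mean inhibition of test compounds on that plate plus 3 SD, cut at about 49% in these data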;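 note: 0% = DMSO plus EC80 beta-PEA response and 100% = DMSO alone without agonist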
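Test system: RD-HGA16 CHO cells with stable hTAAR1 and Gα16 / Probe or stimulus: EC80 β-phenethylamine stimulus / Times: seeding 17-24 h prior, 75-min 37 °C, 30-min RT dye loading / Detection: Fluo-8 calcium-sensitive fluorescence / Read-out basis: % inhibition scaled between DMSO and EC80 PEA controls / Repeats: singlicate, one well per test compound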
OX1R antag-1: OX1R (HCRTR1) antagonists, primary screen, fluorescence, CHO/OX1R cells, Fluo-8 calcium, orexin A; Fluo-8 calcium fluorescence; inhibition, % at 5 µM; 0.43% of 330,000 active; AID 434989, 2010;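 active = inhibition above its plate's threshold, mean inhibition of all tested compounds on the plate plus 3 SD, cut at about 37% in these data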;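 note: 0% = orexin A challenge wells and 100% = SB-334867-A antagonist wells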
TAAR1 agonist: human TAAR1 agonists, primary screen, Fluo-8 calcium fluorescence, CHO RD-HGA16 cells. vehicle wells 0%, saturating PEA agonist 100%. activation, % at 3 µM. 0.99% of 360,000 active. AID 624467, 2012;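 active = activation above the mean activation of all test compounds in the run plus 3 SD, cut at about 38% in these data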
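Test system: RD-HGA16 (CHO) cells co-expressing Gα16 and hTAAR1 | Doses: Single dose, 3 µM | Schedule: 17-24 h seeding, 75 min 37 °C dye, 30 min RT | Evaluation: % activation from peak over basal fluorescence ratio, DMSO-to-PEA scaled | Technique: Kinetic Fluo-8 calcium fluorescence | Benchmarks: Low control DMSO, high control PEA (EC100)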
GPR7 antag: GPR7 receptor antagonists, primary screen, cell-based, fluorescence, single concentration. 1.1% of 290,000 active. inhibition, % at 4.4 µM. GPR7-expressing cells, fluorescence antagonist assay. Neuropeptides B/W receptor type 1 (Homo sapiens), P48145; in the data active = inhibition above about 16%, passing the limit was not always enough;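 note: cells stimulated with the agonist NPW; 0% = agonist with vehicle and 100% = vehicle without agonist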
Target sequence (P48145 whole entry, looked up): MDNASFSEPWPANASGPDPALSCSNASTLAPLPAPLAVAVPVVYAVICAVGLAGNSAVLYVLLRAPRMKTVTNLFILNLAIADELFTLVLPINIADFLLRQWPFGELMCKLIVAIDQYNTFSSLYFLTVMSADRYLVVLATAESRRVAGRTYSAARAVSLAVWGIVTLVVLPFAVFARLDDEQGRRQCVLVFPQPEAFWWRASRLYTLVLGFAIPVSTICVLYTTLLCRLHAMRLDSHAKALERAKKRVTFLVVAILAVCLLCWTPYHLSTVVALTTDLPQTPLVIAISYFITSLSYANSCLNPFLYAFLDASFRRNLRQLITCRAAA
CHO parental Ca: ATP-evoked calcium signal inhibitors, parental CHO, primary screen, counter-screen for OX1R antagonist project, cell-based, fluorescence, Fluo-8 calcium dye; inhibition, % at 5.6 µM; AID 463079, 2010; parental CHO-K1, ATP-induced calcium, Fluo-8 fluorescence; 0.63% of 330,000 active;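 active = inhibition above that plate's mean sample inhibition plus 3 SD, cut at about 26% in these data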;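 note: 0% = ATP-challenged DMSO wells and 100% = DMSO wells without ATP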
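Test system: untransfected parental CHO cell line. Compound: one dose, 5.6 µM nominal. Detection: intracellular calcium via Fluo-8 no-wash fluorescent dye. Measure: % inhibition. Benchmarks: ATP-challenged DMSO wells low, unchallenged DMSO wells high.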
OX1R antag-2: antagonists of human orexin 1 receptor (OX1R); OX1R-expressing cells, FRET antagonist read-out; inhibition, % at 6.6 µM; 1.8% of 330,000 active; AID 485270, 2010; in the data active = inhibition mostly above about 38%, no sharp cut-off; inactive = mostly below about 40%;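 note: 0% = agonist challenge alone and 100% = reference antagonist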
An asterisk follows results filed as active; x = no result shown. This is a sample that favours compounds with a hit; in the whole collection about 4.6% have one here.

SMILES	TAAR1 antagonist	OX1R antag-1	TAAR1 agonist	GPR7 antag	CHO parental Ca	OX1R antag-2
O=C(N/N=C/c1cc2c(cc1Br)OCO2)c1cc2ccccc2o1	6	-1	0	-16	-16	76*
Cc1cc(=O)oc(C)c1C(=O)NCc1ccccn1	-17	-9	17	-2	-3	10
COc1ccc(C(CNC(=O)c2cccc(S(=O)(=O)N3CCOCC3)c2)N2CCOCC2)cc1 (stereo unspecified)	10	-12	2	x	-8	2
CC(=O)Nc1cccc(C(=O)/C=C/c2ccc(Br)cc2)c1	7	-30	23	20*	-11	9
COc1cccc(-c2cc(C(=O)N3CCN(c4ncccn4)CC3)c3ccccc3n2)c1	56*	-19	15	-2	-12	8
CCOc1ccc(N2C(=O)CC(SC(=NC)Nc3cccc(OC)c3)C2=O)cc1 (stereo unspecified)	26	-31	3	-3	-36	8
CC(=O)c1c(C)[nH]c(C(=O)COC(=O)C2(C)CC2(Cl)Cl)c1C (stereo unspecified)	56*	16	17	x	-6	6
CCN(CC)Cc1cc(NC2=NS(=O)(=O)c3ccccc32)ccc1OC(=O)c1ccccc1	-7	-6	1	6	12	11
COC(=O)c1sccc1NC(=O)Nc1cccc(C)c1	10	-26	-1	-13	-29	35
CCC(C(=O)NCCC(C)C)n1ccc2cc(S(=O)(=O)N3CCCCC3)ccc21 (stereo unspecified)	x	44	x	13	53*	12
COc1ccc(-n2ccnc2CN2CCCC(CO)(Cc3cccc(OC)c3)C2)cc1 (stereo unspecified)	-5	-33	5	-9	-21	41
Cc1ccc(-c2[nH]nc(N)c2N=Nc2ccccc2C)cc1	-11	14	3	-29	56*	48
[O-]/[N+](=C\c1ccncc1)c1ccc(Br)cc1	x	-7	x	-6	-5	2
C#CCOCCOCCOCCNc1nc(N2CCN(C(=O)[C@H](CCCN=C(N)N)n3cc(C(N)[C@@H](C)CC)nn3)CC2)nc(N2CCN(C(=O)[C@H](CCC(=O)O)n3cc([C@@H](N)CCCCN)nn3)CC2)n1 (stereo partly specified)	5	-10	0	x	0	0
O=C(Cn1nnc(-c2ccccc2)n1)Nc1ccc2c(c1)OCO2	21	-9	42*	-7	4	27
CN(C)CC(CCC(CN(C)C)C(=O)c1ccccc1)C(=O)c1ccccc1 (stereo unspecified)	x	x	x	38*	x	x
COc1ccc(F)cc1-c1cc(NC=O)c2ncc(-c3cc(OC)c(OC)c(OC)c3)n2c1	77*	x	48*	x	x	x
Cc1ccc(OCCN2CCN(c3ncnc4sc(C)c(C)c34)CC2)cc1	14	-5	3	8	4	44*
COc1ccccc1C=NN=C(NN=Cc1ccccc1OC)NN=Cc1ccccc1OC	52*	x	16	x	x	x
O=C(CC1Sc2ccccc2NC1=O)OC(C(=O)NCCc1ccccc1)c1cccnc1 (stereo unspecified)	53*	-11	23	-6	-9	8
O=C(O)CCCC(=O)Nc1nc(-c2ccc(F)cc2)cs1	4	2	11	-7	-11	35
CC(=O)N1CCC(N(CCCOC(C)C)S(=O)(=O)c2ccc([N+](=O)[O-])cc2)CC1	-20	-36	-1	-7	-8	46*
O=C1c2ccccc2C(=O)N1Cc1cc(-c2ccc(Cl)cc2)no1	49*	-10	9	-6	-6	5
O=C(/C=C/c1ccc(Br)cc1)c1ccc(NC2=NCCCS2)cc1	17	-25	7	52*	-18	17
COc1ccc(Cn2c(SCc3cc(C)ccc3C)nc3cc(OC)c(OC)cc3c2=N)cc1	-25	-10	32	-7	6	10
SMILES	TAAR1 antagonist	OX1R antag-1	TAAR1 agonist	GPR7 antag	CHO parental Ca	OX1R antag-2
NS(=O)(=O)c1ccc(N=Nc2ccc(=O)[nH]c2O)cc1	-3	-17	6	7	6	74*
Cc1cccc(OC2CCN(Cc3nc(CC4CC4)no3)CC2)c1	-2	-15	1	20*	-10	14
Cc1c(C(=O)OCC(=O)N2CC(C)CC(C)C2)oc2ccccc12 (stereo unspecified)	-47	-24	4	x	-17	70*
Cc1cc(F)cc(-c2cc(C(=O)NCc3ccccc3)[nH]n2)c1	-14	x	2	x	x	x
COCC1CCCCN1C(=O)c1cc(COc2ccc3ncccc3c2)on1 (stereo unspecified)	15	55*	6	11	47*	33
CNc1ccccc1C(=O)OCC(=O)c1ccccc1	x	-33	x	-6	-15	27
CCc1nnc(NC(=O)CCC(=O)N2CCN(CCc3ccccc3)CC2)s1	-41	-20	4	x	-12	5
O=CNNC(=O)c1cccc([N+](=O)[O-])c1	-13	9	1	0	10	26
CC(C)NC(=O)c1cnc(N2CCN(c3ccccn3)CC2)c2ccccc12	31	-26	15	-7	-8	1
O=C(Nc1ccccc1)N1CCC(C(=O)N2CCN(S(=O)(=O)c3cccc(F)c3)CC2)CC1	-1	-23	8	2	9	3
CCCOc1ccccc1C1CC(=O)NC2=C1C(=O)CCC2 (stereo unspecified)	6	-25	11	3	-7	26
O=C(COC(=O)c1cc([N+](=O)[O-])ccc1N1CCOCC1)Nc1ccc(Cl)cc1	14	-14	2	0	-1	52*
CC(=O)N(CCc1ccccc1C)Cc1cc2cc3c(cc2[nH]c1=O)OCO3	-4	-5	2	-2	-8	21
CC(C)n1nc(C(=O)Nc2ccc(-n3cnnn3)cc2)c2ccccc2c1=O	16	-32	5	x	-21	7
O=C(O)c1cc(N/N=C/C(Cl)=C/c2ccccc2)ccc1Cl	8	-12	0	-8	-6	10
S=C(c1cccs1)N1CCN(c2ccccc2)CC1	4	x	0	x	x	x
FC(F)(F)c1ccccc1CN1CCN(C2CCCCCC2)CC1	3	-30	8	20*	-15	10
COc1ccc(NC(=O)c2ccc(C)cc2Cl)c([N+](=O)[O-])c1	2	-23	2	-13	9	35
CN(C)c1cc(-c2ccc([N+](=O)[O-])cc2)oc(=O)c1Cl	-4	-21	0	-17	-12	49*
O=C(NN=C1c2ccccc2-c2ccccc21)c1ccccn1	x	85*	x	-12	-32	75*
CCCC1=NN2C(=N)/C(=C\c3cc(C)n(-c4cc(C)cc(C)c4)c3C)C(=O)N=C2S1	53*	-24	42*	-8	-13	26
CC(C)(C)c1ccc(CN(Cc2ccco2)Cc2nnnn2C2CCCC2)cc1	29	-22	2	6	48*	12
